One test has as its system Salmonella enteritidis. Put plainly: Compound was tested in vitro for antibacterial activity against Salmonella enteritidis E497 strain. Conditions: Salmonella enterica.
A further test deals with Escherichia coli. Put plainly: Compound was tested in vitro for antibacterial activity against Escherichia coli CB64 strain. The class given is functional. The procedure, abridged:
(§1)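 Inocula grown on agar slants or in liquid M9 or Davis-Mingoli minimal medium for 7–16 h at 37 °C. Peptides dissolved in 50 mM potassium phosphate, pH 7.4, serially diluted 2- or 10-fold in the same buffer, filter-sterilized.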

The next test concerns Serratia marcescens. Briefly: Compound was tested in vitro for antibacterial activity against Serratia marcescens ATCC 13880 strain. The class given is functional. In short, it runs like this:
as §1

The nature of test [1]: Compound was tested in vitro for antibacterial activity against Citrobacter sp 2404 strain. The class given is functional. In short, it runs like this:
as §1

The subject of a further test is Klebsiella pneumoniae. Put plainly: Compound was tested in vitro for antibacterial activity against Klebsiella pneumoniae 4200 strain. The class given is functional. In short, it runs like this: as §1
Test [2] deals with Enterobacter cloacae. Put plainly: Compound was tested in vitro for antibacterial activity against Enterobacter cloacae P99 strain. The class given is functional. The procedure, abridged:
as §1

The next test relates to Providencia rettgeri. Briefly: Compound was tested in vitro for antibacterial activity against Providencia rettgeri AAB-137 strain. The class given is functional. In short, it runs like this:
as §1

A further test relates to Pseudomonas aeruginosa. Briefly: Compound was tested in vitro for antibacterial activity against Pseudomonas aeruginosa 647 strain. The class given is functional. The procedure, abridged:
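Broth microdilution MIC. Inocula were pre-grown on agar slants or in M9 or Davis-Mingoli minimal medium for 7–16 h at 37 °C. Peptides were dissolved in 50 mM potassium phosphate, pH 7.4, serially diluted 2- or 10-fold, and filter-sterilised. Wells held 10^5 cfu/mL in M-9 broth with thiamine and lysine, read after 16 h at 37 °C.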

For test [3], the system named is Enterobacter cloacae. Briefly: Reversal of antibacterial activity by the compound, expressed as agar disc zone size with L-Ala-LL-DAP (0.0 ug/disc). The class given is functional.
Test [4] deals with Enterobacter cloacae. Briefly: Reversal of antibacterial activity by the compound, expressed as agar disc zone size with LL-DAP (0.38 ug/disc); No zone. The class given is functional, organism-based.
Test [5] has as its system Enterobacter cloacae. Put plainly: Reversal of antibacterial activity by the compound, expressed as agar disc zone size with L-Ala-LL-DAP (26 ug/disc); No zone. The class given is functional, organism-based.
Test [6] has as its system Enterobacter cloacae. Put plainly: Reversal of antibacterial activity by the compound, expressed as agar disc zone size with LL-DAP (0.0 ug/disc). The class given is functional.
Test [7] concerns Enterobacter cloacae. Put plainly: Reversal of antibacterial activity by the compound, expressed as agar disc zone size with L-Ala-LL-DAP (6.5 ug/disc). The class given is functional.
The test system of test [8] is Enterobacter cloacae. Briefly: Reversal of antibacterial activity by the compound, expressed as agar disc zone size with LL-DAP (0.76 ug/disc); No zone. The class given is functional, organism-based.
Test [9] has as its system Enterobacter cloacae. Briefly: Reversal of antibacterial activity by the compound, expressed as agar disc zone size with LL-DAP (0.19 ug/disc). Type of test: functional.

Converted amounts (≈) assume the structure as drawn. “And” between values parts separate entries of the source, which are not always exact repeats. Equal entries are not always repeated.

A word on the MIC: it is the lowest concentration that inhibits growth of the organism. A low value points to greater potency. For the compound `O=C(O)CCCC[C@H](NC(=O)[C@@H]1CCCN1)C(=O)O`, the MIC in the test on Salmonella enteritidis was over 1000 µg/mL; against Escherichia coli, 500 µg/mL (≈ 1840 µM); against Serratia marcescens it was over 1000 µg/mL; in [1], 250 µg/mL (≈ 918 µM); against Klebsiella pneumoniae, 63 µg/mL (≈ 231 µM); against Enterobacter cloacae [2], 250 µg/mL (≈ 918 µM). In addition, in the test on Providencia rettgeri, the lowest concentration to inhibit growth (MIC) was 250 µg/mL (≈ 918 µM).
For the compound `NC(CCCCC(=O)O)C(=O)O` (centres undefined), the MIC in the test on Salmonella enteritidis was over 1000 µg/mL; against Pseudomonas aeruginosa, over 1000 µg/mL; with Escherichia coli, over 1000 µg/mL; with Serratia marcescens, over 1000 µg/mL; in test [1], over 1000 µg/mL; with Klebsiella pneumoniae, 500 µg/mL (≈ 2850 µM). The compound further registered an MIC in the test on Enterobacter cloacae [2] of over 1000 µg/mL.
With `C[C@H](N)C(=O)N[C@@H](CCCCC(=O)O)C(=O)O`, the MIC against Salmonella enteritidis stood at 16 µg/mL (≈ 65 µM); against Pseudomonas aeruginosa, 1000 µg/mL (≈ 4060 µM); against Escherichia coli it was 16 µg/mL (≈ 65 µM); against Serratia marcescens, 8 µg/mL (≈ 32.5 µM); in test [1], 8 µg/mL (≈ 32.5 µM); in the test with Klebsiella pneumoniae it was 16 µg/mL (≈ 65 µM). The MIC in the test on Enterobacter cloacae [2] and against Providencia rettgeri was 4 µg/mL (≈ 16.2 µM) in each case.
For `C[C@H](NC(=O)[C@@H](N)CCCCC(=O)O)C(=O)O`, the MIC in the test with Salmonella enteritidis was 8 µg/mL (≈ 32.5 µM); against Pseudomonas aeruginosa it was over 1000 µg/mL; in the test on Escherichia coli it was 2 µg/mL (≈ 8.12 µM); in the test with Serratia marcescens it was 2 µg/mL (≈ 8.12 µM); in test [1] it was 2 µg/mL (≈ 8.12 µM); against Klebsiella pneumoniae, 8 µg/mL (≈ 32.5 µM). For the same compound, the figures for the MIC against Enterobacter cloacae [2] and in the test with Providencia rettgeri were 4 µg/mL (≈ 16.2 µM) and under 1 µg/mL, respectively.
With `N[C@@H](CCCCC(=O)O)C(=O)N1CCC[C@H]1C(=O)O`, the MIC is over 1000 µg/mL against Salmonella enteritidis; over 1000 µg/mL against Escherichia coli; over 1000 µg/mL with Serratia marcescens; over 1000 µg/mL in test [1]; 16 µg/mL (≈ 58.8 µM) with Klebsiella pneumoniae; 8 µg/mL (≈ 29.4 µM) in the test with Enterobacter cloacae [2]. This compound also had a minimum inhibitory concentration (MIC) against Providencia rettgeri of 4 µg/mL (≈ 14.7 µM).
In the case of `CC(N)C(=O)NCCP(=O)(O)O` (centres undefined) [ALAFOSALIN], the MIC with Salmonella enteritidis is 50 µg/mL (≈ 255 µM); against Pseudomonas aeruginosa it was over 100 µg/mL; in the test on Escherichia coli it was under 0.1 µg/mL; in the test on Serratia marcescens, 1.6 µg/mL (≈ 8.16 µM); in test [1] it was 25 µg/mL (≈ 127 µM); in the test with Klebsiella pneumoniae, 1.6 µg/mL (≈ 8.16 µM). The MIC is 100 µg/mL (≈ 510 µM) in the test with Enterobacter cloacae [2] and over 100 µg/mL against Providencia rettgeri.
For `C[C@H](N)C(=O)N[C@@H](C)C(=O)N[C@@H](CCCCC(=O)O)C(=O)O`, the Zone size in the test on Enterobacter cloacae [3] is 25 mm; in the test on Enterobacter cloacae [4] it was “No zone”; with Enterobacter cloacae [5], “No zone”; with Enterobacter cloacae [6], 25 mm; in the test on Enterobacter cloacae [7], 9 mm and 15 mm; in the test on Enterobacter cloacae [8] it was “No zone”. Further, in the test on Enterobacter cloacae [9], the Zone size is 17 mm and 21 mm. Also, the MIC came to 2 µg/mL (≈ 6.3 µM) in the test on Salmonella enteritidis; 31 µg/mL (≈ 97.7 µM) in the test on Escherichia coli; 16 µg/mL (≈ 50.4 µM) in the test with Serratia marcescens; 250 µg/mL (≈ 788 µM) in test [1]; 1000 µg/mL (≈ 3150 µM) with Klebsiella pneumoniae; 63 µg/mL (≈ 199 µM) in the test with Enterobacter cloacae [2]. Also, in the test with Providencia rettgeri, the MIC was 125 µg/mL (≈ 394 µM).
